Bioassay records (PubChem)
This is a sample that favours compounds with a hit; in the whole collection about 4.1% have one here.
KCNK3 block: human KCNK3 channel inhibition, primary screen | 340,000 tested, 0.84% active | O14649 | CHO-KCNK3 thallium flux, FluxOR fluorescence; active compounds read low | B-score at 10 µM;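 active means B-score under library mean minus 4 SD, starting fluorescence ratio at most library mean plus 5 SD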;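 further: more negative B-score means stronger inhibition of thallium flux through KCNK3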
KCNQ1 inh: human KCNQ1 channel inhibition | P51787 | CHO-K1 KCNQ1, FluxOR thallium flux fluorescence; active compounds read high | B-score at 10 µM | 310,000 tested, 1.3% active | AID 2642;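 active means compounds whose thallium flux B-score, printed positive for inhibition, exceeds three library SD while starting fluorescence stays within three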;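 further: channel opened by potassium depolarization with thallium stimulus after 20 min compound exposure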
Target sequence (P51787 whole entry, looked up): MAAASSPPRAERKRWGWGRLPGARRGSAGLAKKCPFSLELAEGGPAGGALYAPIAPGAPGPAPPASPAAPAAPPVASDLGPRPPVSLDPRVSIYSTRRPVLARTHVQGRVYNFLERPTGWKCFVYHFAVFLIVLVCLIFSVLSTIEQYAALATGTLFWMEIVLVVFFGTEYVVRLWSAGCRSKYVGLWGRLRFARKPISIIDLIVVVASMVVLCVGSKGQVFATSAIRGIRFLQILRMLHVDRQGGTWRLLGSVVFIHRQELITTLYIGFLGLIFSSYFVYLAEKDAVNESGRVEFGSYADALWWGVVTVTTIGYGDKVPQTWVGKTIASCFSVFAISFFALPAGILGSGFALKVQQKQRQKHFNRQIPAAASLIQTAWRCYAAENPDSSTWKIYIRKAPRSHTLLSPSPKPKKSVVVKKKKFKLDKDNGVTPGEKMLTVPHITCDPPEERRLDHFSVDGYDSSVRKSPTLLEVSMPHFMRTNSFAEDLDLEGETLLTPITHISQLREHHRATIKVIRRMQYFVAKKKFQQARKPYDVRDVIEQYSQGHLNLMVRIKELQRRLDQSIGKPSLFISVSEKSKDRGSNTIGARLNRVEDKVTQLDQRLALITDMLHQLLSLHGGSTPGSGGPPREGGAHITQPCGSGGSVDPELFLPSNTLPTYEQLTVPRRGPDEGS
hERG rescue: compounds protecting human hERG from proarrhythmic drug block; activation (rescue from dofetilide block), less the hit threshold, % at 10 µM; 310,000 tested, 0.51% active; CHO-hERG, FluxOR thallium flux, dofetilide IC70 present;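 active means activation above the mean of controls blocked by dofetilide plus 5 SD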;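 further: thallium influx through hERG after potassium depolarization seen as dye fluorescence rise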
KCC2 mod: modulates chloride dependent transport by human KCC2. KCC2 cells, thallium flux FluoZin-2 fluorescence. Q9H2X9. 190,000 tested, 2.2% active. B-score of Tl+ flux slope (higher = more flux/activation; lower = inhibition) at 10 µM;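 active means thallium flux slope and its plate-corrected score both differing from the plate sample mean at a set confidence after two filtering rounds, in either direction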;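 further: slope of fluorescence scaled to starting intensity during 10 to 20 s after thallium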
KCNQ1 pot: human KCNQ1 channel potentiation or activation; P51787; 310,000 tested, 0.35% active; CHO-K1 KCNQ1, thallium flux FluxOR fluorescence; active compounds read high; B-score at 10 µM;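 active means fluorescence ratio B-score, a plate-corrected score, at least three library SD, with initial intensity B-score within 5 SD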
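Assay system: CHO-K1 cells stably expressing KCNQ1. Medium: assay buffer for compound exposure, DMSO matched across wells. Timing: 37 °C overnight plating, 90-min dark dye load, 20-min compound pretreatment. Signal: kinetic FluxOR fluorescence, 10 s baseline plus 110 s post-stimulus.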
KCNK9 inh: inhibitors of human KCNK9 two-pore domain potassium channel | Q9NPC2 | HEK293 KCNK9, FluxOR thallium flux fluorescence; active compounds read low | B-score at 10 µM | 310,000 tested, 1.2% active;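 active means ratio B-score over 3 SD below the library mean, with starting fluorescence within 5 SD of its mean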;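 further: negative B-score means less thallium flux so channel inhibition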
KCNK9 block conf: human KCNK9 inhibitor confirmation. HEK293 KCNK9 cells, FluxOR thallium flux fluorescence. 4,900 tested, 43% active. inhibition, % at 10 µM. shares compounds with KCNK9 inh;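 active means thallium signal inhibited by more than 5 SD of the compound-free buffer control wells, on both duplicate plates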;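 further: 0% = assay buffer control wells without compound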
Kir21 sel: selectivity of KCNK9 modulators against mouse Kir2.1; Kir2.1 cells, FluxOR thallium flux fluorescence; inhibition, % at 10 µM; AID 492993; shares compounds with KCNK9 inh; 4,900 tested, 4% active;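 active means thallium signal drop more than 5 SD beyond the mean of the no-compound control wells, seen in both duplicate plates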;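 further: signal is fluorescence rise after thallium addition divided by baseline fluorescence; plate controls were assay buffer only for no effect and full block by chlorpromazine control for full effect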
HEK293 Tl ctr: non-induced cell nonspecific activity of KCNK9 modulators | shares compounds with KCNK9 inh | non-induced KCNK9-HEK293, FluxOR thallium flux | inhibition, % at 10 µM | 4,900 tested, 40% active | AID 492997;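 active means thallium signal drop beyond 5 SD of the untreated control mean, on both duplicate plates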;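 further: plate controls were buffer only IC0 wells for no effect and SID17386958 at its maximal inhibitory level for full effect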
Starred values were filed as active, the others as inactive; i = inactive; . = no result given.

SMILES	KCNK3 block	KCNQ1 inh	hERG rescue	KCC2 mod	KCNQ1 pot	KCNK9 inh	KCNK9 block conf	Kir21 sel	HEK293 Tl ctr
Oc1nc(Nc2cccc(Cl)c2)sc1/C=C1\C=Nc2ccccc21	i	i	-16	-0.028	i	i	.	.	.
Cc1cccc(N2CCN(C(=O)CCC(=O)N3CC(C)Oc4ccc(C)cc43)CC2C)c1 (centres undefined)	i	i	-13	.	i	i	i	i	i
CCN(CC)S(=O)(=O)c1cc(NC(=O)CCc2c(C)noc2C)ccc1C	i	.	.	.	.	.	.	.	.
COc1ccc(/C=C2\SC(=S)N(NS(=O)(=O)c3ccccc3)C2=O)c(OC)c1	i	i	-8	.	19*	i	i	i	i
CCc1cc(/C(Cc2ccc3ccccc3n2)=N\O)c(O)cc1O	i	i	-11	-3.5	i	i	.	.	.
O=C(COc1ccc([N+](=O)[O-])cc1)N(Cc1cccs1)C1CCS(=O)(=O)C1 (centres undefined)	i	i	-8	.	i	i	.	.	.
CS(=O)(=O)N1CCN(c2ccc(NC(=S)NC(=O)c3cccs3)cc2)CC1	i	i	-20	.	i	i	.	.	.
O=C(CNC(=O)c1ccccc1Br)Nc1cccc(S(=O)(=O)Nc2ccccc2Cl)c1	i	.	.	.	.	.	.	.	.
CC(Oc1ccccc1F)C(=O)NNC(=O)Cc1ccc(S(=O)(=O)N2CCOCC2)s1 (centres undefined)	i	.	.	.	.	.	.	.	.
Cc1[nH]c2ccccc2c1SCc1n[nH]c(=S)n1C	i	i	-5	-0.87	i	i	.	.	.
Cc1cc(C)c2oc(=O)cc(CN3CCN(Cc4ccccc4)CC3)c2c1	i	i	-12	.	i	i	.	.	.
CC(C)C[C@H](NC(=O)N1CCn2c1nc1ccccc12)C(=O)NC1CCCCC1	i	i	-4	.	i	i	.	.	.
O=C(CSc1ccc(F)cc1)NCC1(N2CCOCC2)CCCCC1	i	i	-9	.	i	i	.	.	.
Cc1cc(C(=O)Nc2ccc(Cl)cc2)c(C)n1Cc1cccs1	i	i	-14	0.0019	i	i	i	i	i
N#Cc1ccc(CSc2ccc(S(=O)(=O)N3CCCC3)cn2)cc1	i	.	.	.	.	.	.	.	.
CC1CCN(c2nc(/C=C/c3ccccc3)nc3ccccc23)CC1	i	i	-4	0.039	i	i	.	.	.
CN(C)/C=c1\sc2c(C#N)cc(C(=O)c3ccc(Br)cc3)n2c1=O	i	i	-7	i	i	-8.4*	36%*	62%*	78%*
Cc1ccc(OCCN(C)C(=O)c2cc(COc3ccc(F)cc3F)on2)cc1	i	i	-14	.	i	i	i	i	i
O=c1c(C/C=C/c2ccccc2)c(O)ccn1Cc1ccc(Cl)cc1Cl	i	9*	-16	-0.0081	i	i	i	i	i
Cc1onc(-c2c(F)cccc2Cl)c1C(=O)OCC(=O)NC(c1ccccc1)c1ccccc1	i	i	-12	0.021	i	-8.3*	25%*	i	29%*
CC(=O)NCCC(=O)Nc1cc(S(=O)(=O)N2CCOCC2)ccc1Oc1ccccc1	i	i	-6	.	i	i	.	.	.
O=C(NC(=S)NC1CCC(O)CC1)c1ccco1 (centres undefined)	i	.	.	.	.	.	.	.	.
CCOC(=O)c1c(C)[nH]c(C(=O)COc2ccc3ccc(=O)oc3c2)c1C	i	.	.	.	.	.	.	.	.
Cc1cc(C)cc(NC(=O)N2CCNC(=O)C2CC(=O)Nc2cc(Cl)ccc2Cl)c1 (centres undefined)	i	i	-5	.	i	i	.	.	.
